Laboratory results as given in publication PMC3729215 (Bioorganic & medicinal chemistry, 2011).

Key:
rTRPV1 [1] = molecular target: T1, rTRPV1 (Rattus norvegicus, UniProt O35433); format: cell-based; conditions: rTRPV1/CHO
Procedure, shortened: (§1)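 Both binding and function were measured on rat TRPV1 heterologously expressed in CHO cells. Affinity came from competition with [3H]RTX. Antagonism came from a functional 45Ca2+ uptake assay. Values are mean ± SEM from 3 or more experiments.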

rTRPV1 [2] = molecular target: T1, rTRPV1; test: [3H]RTX binding competition assay, rat TRPV1 expressed in CHO cells
Procedure, shortened: as §1

T1 sequence (O35433 whole entry): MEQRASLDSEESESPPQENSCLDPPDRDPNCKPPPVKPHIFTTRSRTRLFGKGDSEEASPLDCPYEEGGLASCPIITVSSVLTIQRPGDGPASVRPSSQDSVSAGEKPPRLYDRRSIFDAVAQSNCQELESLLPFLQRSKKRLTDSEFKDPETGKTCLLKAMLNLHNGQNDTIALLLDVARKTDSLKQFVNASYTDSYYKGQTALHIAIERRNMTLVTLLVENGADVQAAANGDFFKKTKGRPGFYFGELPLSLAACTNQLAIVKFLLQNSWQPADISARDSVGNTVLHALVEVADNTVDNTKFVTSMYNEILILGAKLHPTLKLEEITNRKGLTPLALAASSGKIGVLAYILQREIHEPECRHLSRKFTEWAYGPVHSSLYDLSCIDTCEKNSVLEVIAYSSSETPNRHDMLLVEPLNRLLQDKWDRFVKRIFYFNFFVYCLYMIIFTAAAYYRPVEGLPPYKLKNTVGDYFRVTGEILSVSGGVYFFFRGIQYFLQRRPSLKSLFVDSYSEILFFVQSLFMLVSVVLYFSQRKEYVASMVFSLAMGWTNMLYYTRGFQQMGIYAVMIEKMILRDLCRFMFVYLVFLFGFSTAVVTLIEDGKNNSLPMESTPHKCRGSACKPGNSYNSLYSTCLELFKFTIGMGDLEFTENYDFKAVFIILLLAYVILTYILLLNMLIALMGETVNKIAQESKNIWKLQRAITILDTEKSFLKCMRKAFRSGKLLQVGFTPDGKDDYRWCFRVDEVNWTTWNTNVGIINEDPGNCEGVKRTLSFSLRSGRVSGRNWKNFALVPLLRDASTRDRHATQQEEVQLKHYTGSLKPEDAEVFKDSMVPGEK

Question: How did the “fold reduction in potency as antagonist compared to 54” value (shortened to “fold reduction in potency”) (rTRPV1 [1]) turn out when `CC(C(=O)NCc1ccc(C(C)(C)C)cc1)c1ccc(NS(C)(=O)=O)c(Br)c1` (stereo not shown) [compound 56, N-(4-tert-Butylbenzyl)-2-[3-bromo-4-(methylsulfonylamino)phenyl]propionamide] was run?
Answer: The value was 4 fold.

Question: How did the “fold reduction in potency” value (rTRPV1 [1]) turn out when `CC(C(=O)NCc1ccc(C(C)(C)C)cc1)c1ccc(NS(C)(=O)=O)c(Cl)c1` (stereo not shown) [compound 55, N-(4-tert-Butylbenzyl)-2-[3-chloro-4-(methylsulfonylamino)phenyl]propionamide] was run?
Answer: Its value is 4 fold.

Question: Which “fold reduced activity in binding affinity and antagonism” value (rTRPV1 [2]; rTRPV1/CHO, binding and antagonism together, compared with 54) does the source give for `COc1cc(C(C)C(=O)NCc2ccc(C(C)(C)C)cc2)ccc1NS(C)(=O)=O` (stereo not shown) [compound 71, N-(4-tert-Butylbenzyl)-2-[3-methoxy-4-(methylsulfonylamino)phenyl]propionamide] here?
Answer: Its value is 10 to 30 fold.

Question: How did the “fold reduction in potency” value (rTRPV1 [1]) turn out when `CC(C(=O)NCc1ccc(C(C)(C)C)cc1)c1ccc(NS(C)(=O)=O)c(I)c1` (stereo not shown) [compound 57, N-(4-tert-Butylbenzyl)-2-[3-iodo-4-(methylsulfonylamino)phenyl]propionamide] was run?
Answer: The value was 4 fold.

Question: For `C[C@@H](C(=O)NCc1ccc(C(C)(C)C)cc1)c1ccc(NS(C)(=O)=O)c(F)c1` [54R, N-(4-tert-Butylbenzyl)-(2R)-2-[3-fluoro-4-(methylsulfonylamino)phenyl]propionamide], which “fold weaker activity compared with 54S” value (rTRPV1 [2]; rTRPV1, binding and antagonism together) is on record?
Answer: The value was 30- to 40 fold.

Question: With `CC(C(=O)NCc1ccc(C(C)(C)C)cc1)c1cc(F)c(NS(C)(=O)=O)c(F)c1` (stereo not shown) [compound 58, N-(4-tert-Butylbenzyl)-2-[3,5-difluoro-4-(methylsulfonylamino)phenyl]propionamide] as the molecule, how does the “fold enhancement in binding affinity compared to 54” value (rTRPV1 [2]; rTRPV1/CHO) read?
Answer: The value was 2 fold.

Question: `C[C@H](C(=O)NCc1ccc(C(C)(C)C)cc1)c1ccc(NS(C)(=O)=O)c(F)c1` [54S, N-(4-tert-Butylbenzyl)-(2S)-2-[3-fluoro-4-(methylsulfonylamino)phenyl]propionamide] was tested. Which “fold enhancement in receptor activity compared to 54” value (rTRPV1 [2]; binding and antagonism together) did it give?
Answer: The value was ~2 fold.
